Shown are actives, neighbours in structure and some others; about 1.8% of the full set was active somewhere.
MT1-MMP act inh: blockers of MT1-MMP proenzyme processing, primary screen, HT1080 RFP-PRO-GFP cells, GFP/RFP fluorescence | Matrix metalloproteinase-14 (Homo sapiens), P50281 | GFP/RFP ratio fluorescence, overnight; percent of plate control window, DMSO zero | GFP/RFP ratio change, % at 20 µM | 360,000 compounds, 0.061% hits | AID 651647, 2012;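 active means GFP/RFP ratio change of at least 30% with cell ATP level not reduced by more than half and red fluorescence within 50% of control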
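Assay system: HT1080 RFP-PRO-GFP cells | Dosing: 20 µM single dose, 1% DMSO | Incubation: Cells overnight before dosing, compound overnight, 37 °C, 5% CO2 | Evaluation: GFP/RFP fluorescence ratio | Control set: DMSO-only wells and HT1080 RFP-L50D-GFP cell wells as references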
eLon inh: inhibitors of E. coli Lon protease, primary screen, biochemical, fluorescence polarization; P0A9M0; purified E. coli Lon protease; inhibition, % at 7.94 µM; 360,000 compounds, 0.42% hits; AID 602123, 2011; in the data active means inhibition above about 13%, passing the limit was not always enough
PREPL inhibitor: PREPL enzyme inhibitors, primary screen, biochemical, fluorescence polarization; inhibition, % at 5.96 µM; 320,000 compounds, 0.68% hits; recombinant PREPL, fluorescence polarization activity-based probe; Prolyl endopeptidase-like (Homo sapiens), Q4J6C6; in the data active means inhibition above about 43%
Target sequence (Q4J6C6 whole entry, looked up): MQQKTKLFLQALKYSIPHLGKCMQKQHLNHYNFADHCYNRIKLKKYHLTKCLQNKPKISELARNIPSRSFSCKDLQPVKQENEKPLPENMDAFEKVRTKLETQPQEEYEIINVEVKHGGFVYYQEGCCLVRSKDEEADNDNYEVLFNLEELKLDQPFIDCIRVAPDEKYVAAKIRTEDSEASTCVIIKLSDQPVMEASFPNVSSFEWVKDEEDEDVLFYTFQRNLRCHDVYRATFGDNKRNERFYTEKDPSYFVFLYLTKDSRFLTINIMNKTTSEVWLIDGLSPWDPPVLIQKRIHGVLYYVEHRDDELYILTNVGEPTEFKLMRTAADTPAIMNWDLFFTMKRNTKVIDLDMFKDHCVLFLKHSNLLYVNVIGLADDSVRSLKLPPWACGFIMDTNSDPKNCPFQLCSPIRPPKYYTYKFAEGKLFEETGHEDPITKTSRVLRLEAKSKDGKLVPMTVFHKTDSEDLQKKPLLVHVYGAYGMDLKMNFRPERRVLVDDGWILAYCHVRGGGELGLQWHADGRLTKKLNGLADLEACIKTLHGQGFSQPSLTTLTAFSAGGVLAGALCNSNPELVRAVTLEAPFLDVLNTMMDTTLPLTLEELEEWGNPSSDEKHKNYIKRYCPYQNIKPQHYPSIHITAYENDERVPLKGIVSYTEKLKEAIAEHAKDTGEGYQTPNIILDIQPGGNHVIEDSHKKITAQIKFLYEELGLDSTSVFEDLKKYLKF
hiPSC survival: enhancers of single-cell hiPSC survival, primary screen, ATPlite luminescence; 100% = ROCK inhibitor wells, 0% = DMSO; 360,000 compounds, 0.044% hits; survival enhancement, % at 20 µM; in the data active means survival enhancement above about 18%;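 further: cells exposed to compounds for 16 hours before the ATP read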
TbMetRS inhib: T. brucei MetRS inhibitors, primary screen, biochemical, luminescence. methionyl-tRNA synthetase (Trypanosoma brucei brucei). purified T. brucei MetRS, ATP depletion, Kinase-Glo luminescence. inhibition, % at 11.9 µM. 360,000 compounds, 0.4% hits;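 active means inhibition above a per-plate cutoff of the control wells' mean inhibition plus 3 SD, cut at about 5.5% in these data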
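Material: parasite MetRS enzyme / Replication: singlicate, one well per compound / Signal: luminescence of leftover ATP / Schedule: 2 h aminoacylation at 25 °C after 15 min preincubation / Medium: HEPES-MgCl2-KCl buffer plus DTT, spermine, BSA, pyrophosphatase / Doses: 11.9 µM single point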
SKN-1 inh: suppressors of acrylamide-induced Pgst-4::GFP reporter in worms, primary screen, SKN-1 inhibitor project, whole organism, uHTS, GFP/RFP fluorescence ratio, strain VP596 | C. elegans VP596 Pgst-4::GFP/RFP ratio, 24 h | inhibition, % at 21.8 µM | 360,000 compounds, 0.49% hits | AID 624304, 2012;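 active means interference check ratio from 0.5 to 1.5 plus GFP to RFP signal ratio inhibition reaching or exceeding a fixed threshold, cut at about 30% in these data, passing the limit was not always enough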
Numbers stand for hits; n = inactive; x = not tested or not shown.

SMILES	MT1-MMP act inh	eLon inh	PREPL inhibitor	hiPSC survival	TbMetRS inhib	SKN-1 inh
CCC(CC)NC(=O)C1CCN(c2ccc(S(=O)(=O)N3CCOCC3)cc2[N+](=O)[O-])CC1	n	n	n	n	n	n
CN(C)c1ccc(NC(=O)CCn2c(=S)oc3ccccc32)cc1	n	n	58	n	n	n
COC(=O)c1cc(Cl)ccc1NCC(N)c1ccccc1 (centres undefined)	n	n	x	n	n	n
COc1ccc(S(=O)(=O)N2CCN(C(c3ccccc3)c3ccccc3)CC2)cc1NC(C)=O	n	n	n	n	n	n
Cc1cc(OCC(=O)Nc2ccc(N3CCN(C(=O)c4ccco4)CC3)cc2)cc(C)c1Cl	n	n	n	n	n	n
c1ccc2c(c1)[nH]c1c(NCC3CCCO3)ncnc12 (centres undefined)	n	n	n	n	54.4	n
Cc1nn2cc(-c3ccc(-c4ccccc4)cc3)nc2s1	n	n	n	n	n	n
CCCCNC(=S)NCc1ccc2c(c1)cc(C)n2C	n	n	n	n	n	n
CC(=O)Nc1nc2ccc(Br)cc2s1	n	n	n	n	n	35
COc1ccccc1C(=O)Nc1ccc2c(c1)nc(CCNC(=O)c1ccccc1)n2C	n	n	n	n	n	42
COc1ccc(Nc2nnc(SCC(=O)/C=C3/N(C)c4ccccc4C3(C)C)s2)cc1	n	n	n	n	n	37.0
Brc1ccc2oc(-c3ccn[nH]3)cc2c1	n	n	n	n	n	38.5
CCOC(=O)c1cccc(NC(=O)Nc2ccc3c(c2)C(=O)OC3)c1	n	n	n	n	n	n
N#CCc1ccc(NC(=O)c2cc(S(=O)(=O)N3CCOCC3)ccc2Cl)cc1	n	n	n	n	n	n
C=CCN(c1ccc(C(=O)NC(C)C)cc1)S(C)(=O)=O	n	n	n	n	n	47
CCNc1ccccc1CP(=O)(c1ccccc1)c1ccccc1O (centres undefined)	x	x	50.6	x	x	x
COC(CNC(=O)c1ccc2c3c(onc13)-c1ccccc1C2=O)OC	34.1	n	n	n	n	n
CCOc1ccc(S(=O)(=O)Nc2cccc(C(=O)N3CCN(c4ccc(OC)cc4)CC3)c2)cc1	n	n	n	21	n	n
CCOC(=O)C(C)On1c(-c2cccc(Cl)c2)nc2ccc([N+](=O)[O-])cc21 (centres undefined)	n	n	n	n	n	n
Cc1ccc(NC(=O)c2cc(-c3ccco3)on2)cc1C	n	n	n	n	n	36
Brc1ccc(-c2nnc(-c3ccccc3Br)o2)cc1	n	n	n	n	n	65.4
CC(C)(C)NC(=O)CN(C(=O)CCN1CCCc2ccccc21)C(C)(C)C	n	n	n	n	n	39.8
CCOc1ccc(CNc2ccc(N3CCCC3)cc2)cc1	n	n	43.9	n	n	n
CC(Oc1ccccc1)c1nnc(SCC(=O)NC2CC2)n1C (centres undefined)	n	n	n	n	n	n
CCCn1nc2cc(C(=O)NCc3ccc(OC(F)(F)F)cc3)ccc2c1OCC	n	n	n	n	n	62
SMILES	MT1-MMP act inh	eLon inh	PREPL inhibitor	hiPSC survival	TbMetRS inhib	SKN-1 inh
CN(C)C(=O)c1cccc(-c2cnc3c(NC=O)cc(-c4ccc(N(C)C)cc4)cn23)c1	n	n	x	n	n	36.0
Cc1oc2cc(O)ccc2c(=O)c1-c1ccccc1	n	n	n	n	n	n
CCCCS/C(=C(/C#N)C(N)=O)c1cc2c([nH]1)CCCC2	n	n	n	n	n	37
C/C(=N\O)C1CCCCC1	x	x	n	x	x	x
COC(=O)c1[nH]c2ccccc2c1NC(=O)CCN1CCSCC1	n	n	n	26.0	n	n
CCOc1ccccc1C(=O)NCCCCNC(=O)c1ccccc1OCC	n	n	n	n	n	n
CCn1c(SCC(=O)Nc2nc(C)c(C)s2)nnc1-c1cccnc1	n	n	n	n	n	n
CN1CCN(C(=O)c2ccc(Cc3cn(C)c4ccccc34)nc2)CC1	n	n	x	n	n	n
COc1cc(CNc2ncnc3c2ncn3[C@H]2CN(Cc3ccccc3)C[C@@H](COC(C)=O)O2)cc(OC)c1OC	n	n	x	n	n	n
CS(=O)(=O)N1N=C(c2cccs2)CC1c1ccccc1O (centres undefined)	n	n	n	n	n	41
CC1C(=O)N(Cc2cn(CCC3OCCCO3)nn2)CCS(=O)(=O)N1Cc1ccc(-c2ccccc2)cc1 (centres undefined)	n	n	x	n	n	n
CC(C)(C)c1ccc(C(=O)CCC(=O)OCC(=O)NCCc2ccc(S(N)(=O)=O)cc2)cc1	n	n	n	n	n	n
COc1ccc(Nc2ncc3c(n2)CC(c2ccc(OC)cc2)CC3=O)cc1 (centres undefined)	n	n	n	n	n	n
COc1cc2nc(C3CC3)n(NC(=O)c3ccc(Cl)cc3)c(=O)c2cc1OC	n	n	n	n	n	37
Cc1cccn2c(=O)c(C=O)c(N3CC(C)OC(C)C3)nc12 (centres undefined)	n	n	n	n	n	n
Cn1cc(S(=O)(=O)NC2CCCCCC2)c(=O)n(C)c1=O	n	n	n	n	n	n
Cc1ccc(C2/C(=C(\O)c3cnn(-c4ccccc4)c3C)C(=O)C(=O)N2CCN(C)C)o1 (centres undefined)	n	n	n	n	n	n
NCCSc1c(-c2ccccc2)[nH]c2ccccc12	n	n	n	n	n	n
COc1ccc(/C=C2\SC(=O)N(CC(=O)Nc3ccc(O)cc3)C2=O)cc1OC	n	n	x	n	n	n
CC(=O)Nc1ccccc1NC(=O)C/C(C)=N/NC(=O)Cc1cccc2ccccc12	n	n	n	n	n	n
Nc1ccc(OCCCc2c(N)nc(N)nc2N)cc1	n	n	52	n	n	n
COc1ccc(C(=O)Nc2nc3c(s2)Cc2cc(OC)ccc2-3)cc1	n	n	n	n	n	n
